Experimental data taken from ChEMBL document CHEMBL4152356, “Amphipathic sulfonamidobenzamides mimicking small antimicrobial marine natural products; investigation of antibacterial and anti-biofilm activity against antibiotic resistant clinical isolates” (Bioorg Med Chem, 2018).

Legend:
Staphylococcus aureus [1] = experiment: Antibacterial activity against Staphylococcus aureus ATCC 9144 after 48 hrs by microdilution method; assay type: functional; conditions: ATCC 9144, 48 h
Summary of the method: (§1)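 Broth microdilution (CLSI M07-A9, modified) in Mueller-Hinton broth; inoculum about 2.5-3 × 10^4 cells/ml mixed 1:1 with serial compound dilutions. Stock solutions in up to 100% DMSO, final DMSO ≤1%. Incubated 35 °C for 48 h.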

[2] = system: Staphylococcus epidermidis; experiment: Antibacterial activity against methicillin resistant Staphylococcus epidermidis RP62A ATCC 35984/CCUG 31568 after 48 hrs by microdilution method; assay type: functional; conditions: RP62A ATCC 35984/CCUG 31568, 48 h
Summary of the method: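 Broth microdilution (modified CLSI M07-A9) against the MRSE reference strain. Inoculum of about 2.5-3 × 10^4 cells/ml in Mueller-Hinton broth mixed 1:1 with serial compound dilutions; final DMSO ≤1%. Incubated 35 °C, 48 h.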

Bacillus subtilis = experiment: Antibacterial activity against Bacillus subtilis 168 ATCC 23857 after 48 hrs by microdilution method; assay type: functional; conditions: subsp. subtilis str. 168 ATCC 23857, 48 h; summary of the method: as §1
[3] = system: Corynebacterium glutamicum; experiment: Antibacterial activity against Corynebacterium glutamicum ATCC 13032 after 48 hrs by microdilution method; assay type: functional; conditions: ATCC 13032, 48 h; summary of the method: as §1
Escherichia coli [4] = experiment: Antibacterial activity against Escherichia coli ATCC 25922 after 48 hrs by microdilution method; assay type: functional; conditions: ATCC 25922, 48 h; summary of the method: as §1
Pseudomonas aeruginosa [5] = experiment: Antibacterial activity against Pseudomonas aeruginosa PAO1 DSM 19880 ATCC 15692 after 48 hrs by microdilution method; assay type: functional; conditions: PAO1 DSM 19880 ATCC 15692, 48 h; summary of the method: as §1
Erythrocyte = experiment: Hemolytic activity against human RBC measured after 1 hr; assay type: cell-based
Summary of the method: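 Washed human RBCs from a healthy donor (heparinized) at 10% in PBS pH 7.4, mixed 9:1 with serial compound dilutions, 37 °C for 1 h. Baseline set by 0.5% DMSO in 50% PBS, 100% lysis by 0.05% Triton X-100. EC50 is the concentration giving 50% lysis.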

MRC5 = experiment: Cytotoxicity against human MRC5 cells after 72 hrs by MTS assay; assay type: cell-based; conditions: MRC5, 72 h
Summary of the method: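 MRC-5 lung fibroblasts in DMEM with 10% FBS, 37 °C, 5% CO2; seeded at 4000 cells/well, adhered 24 h, medium replaced. Two-fold dilutions up to 100 µg/ml for 72 h, then MTS for 1 h and absorbance at 485 nm. Controls were 1% DMSO (negative) and 0.5% Triton X-100 (positive). EC50 is the concentration giving 50% inhibition of survival.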

[6] = Selectivity index, ratio of EC50 for human RBC to MIC for methicillin resistant Staphylococcus epidermidis RP62A ATCC 35984/CCUG 31568; assay type: toxicity; conditions: human red blood cells (RBC), read-out: Selectivity Index
Summary of the method: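 SI = hemolytic EC50 / MRSE MIC. Hemolysis: washed human RBCs (heparinized blood, healthy adult donor) at 10% in PBS pH 7.4, mixed 9:1 with serial compound dilutions, 37 °C for 1 h. 0.05% Triton X-100 set 100% lysis, 0.5% DMSO set baseline. MIC from MHB microdilution, 35 °C, […].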

Staphylococcus aureus [7] = experiment: Antibacterial activity against Staphylococcus aureus clinical isolates after 24 hrs by microdilution method; assay type: functional
Summary of the method: (§2)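 Clinical isolate screen by broth microdilution with about 1-1.2 × 10^6 cells/ml and 24 h incubation. MIC is the lowest concentration with no growth. For isolate collections, MIC90 is the MIC inhibiting ≥90% of isolates. Multidrug resistance was defined as resistance to at least […] antimicrobial class.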

Enterococcus sp. = experiment: Antibacterial activity against Enterococcus sp. clinical isolates after 24 hrs by microdilution method; assay type: functional; summary of the method: as §2
Escherichia coli [8] = experiment: Antibacterial activity against Escherichia coli clinical isolates after 24 hrs by microdilution method; assay type: functional; summary of the method: as §2
Pseudomonas aeruginosa [9] = experiment: Antibacterial activity against Pseudomonas aeruginosa clinical isolates after 24 hrs by microdilution method; assay type: functional; summary of the method: as §2
Klebsiella pneumoniae = experiment: Antibacterial activity against Klebsiella pneumoniae clinical isolates after 24 hrs by microdilution method; assay type: functional; summary of the method: as §2
[10] = system: Staphylococcus epidermidis; experiment: Antibiofilm activity against Staphylococcus epidermidis RP62A ATCC 35984/CCUG 31568 incubated for 24 +/- 2 hrs by crystal violet staining based assay; assay type: functional
Summary of the method: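 Mature S. epidermidis RP62A biofilms: filtered overnight TSB culture adjusted to 2 McFarland, diluted in TSB with 1% glucose to about 6 × 10^6 CFU/ml, grown 24 ± 2 h at 37 °C static, then PBS-washed. Compounds in 50% TSBglu added for 24 ± 2 h at 37 °C. Biomass given as % of untreated control; ≥90% eradication threshold. Compounds tested at 2x, 5x and 10x MIC, 4-8 parallels on 2-3 plates, highest and lowest values excluded.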

SMILES	MIC (Staphylococcus aureus [1]) [µg/mL]	MIC [2] [µg/mL]	MIC (Bacillus subtilis) [µg/mL]	MIC [3] [µg/mL]	MIC (Escherichia coli [4]) [µg/mL]	MIC (Pseudomonas aeruginosa [5]) [µg/mL]	EC50 (Erythrocyte) [µg/mL]	EC50 (MRC5) [µg/mL]	selectivity ratio [6]	MIC (Staphylococcus aureus [7]) [µg/mL]	MIC (Enterococcus sp.) [µg/mL]	MIC (Escherichia coli [8]) [µg/mL]	MIC (Pseudomonas aeruginosa [9]) [µg/mL]	MIC (Klebsiella pneumoniae) [µg/mL]	MBIC=>90 [10] [µg/mL]
CC(C)(C)c1cc(C(C)(C)C)cc(S(=O)(=O)NCCCCNC(=N)N)c1.Cl	8	8	16	4	64	64	110	42	14	16	32	128	64	128	40
CC(C)(C)c1cc(C(C)(C)C)cc(S(=O)(=O)NCc2ccc(C(=O)NCCNC(=N)N)cc2)c1.Cl	16	8	8	4	32	32	113	> 100	14	16	64	128	64	128	80
CN(c1ccc(C(=O)NCCCN)cc1)S(=O)(=O)c1cc(C(C)(C)C)cc(C(C)(C)C)c1.Cl	16	16	8	8	16	32	28	9	2	–	–	–	–	–	–
CC(C)(C)c1cc(C(C)(C)C)cc(S(=O)(=O)N2CCC[C@H]2C(=O)NCCNC(=N)N)c1.Cl	64	32	32	8	> 128	128	> 128	> 100	> 4	–	–	–	–	–	–
CN(c1cccc(C(=O)NCCN)c1)S(=O)(=O)c1cc(C(C)(C)C)cc(C(C)(C)C)c1.Cl	16	16	8	8	16	32	26	10	2	–	–	–	–	–	–
CN(c1ccc(C(=O)NCCNC(=N)N)cc1)S(=O)(=O)c1cc(C(C)(C)C)cc(C(C)(C)C)c1.Cl	4	4	4	2	32	16	45	36	11	4	32	32	16	64	40
CC(C)(C)c1cc(C(C)(C)C)cc(S(=O)(=O)Nc2ccc(CC(=O)NCCNC(=N)N)cc2)c1.Cl	16	8	8	8	64	64	101	55	13	16	32	64	64	128	40
CC(C)(C)c1cc(C(C)(C)C)cc(S(=O)(=O)Nc2cccc(C(=O)NCCNC(=N)N)c2)c1.Cl	8	8	8	4	32	32	92	> 100	12	8	32	64	64	128	40
CC(C)(C)c1cc(C(C)(C)C)cc(S(=O)(=O)N2CCC(C(=O)NCCNC(=N)N)CC2)c1.Cl	16	16	16	4	64	128	124	> 100	8	–	–	–	–	–	80
CC(C)(C)c1cc(C(C)(C)C)cc(S(=O)(=O)Nc2ccc(C(=O)NCCN)cc2)c1.Cl	32	32	16	8	64	64	63	25	2	–	–	–	–	–	–
CC(C)(C)c1cc(C(C)(C)C)cc(S(=O)(=O)Nc2cccc(C(=O)NCCN)c2)c1.Cl	16	8	8	8	32	64	58	16	7	–	–	–	–	–	–
CC(C)(C)c1cc(C(C)(C)C)cc(S(=O)(=O)Nc2cc3ccccc3cc2C(=O)NCCN)c1.Cl	4	4	4	2	8	32	21	22	5	8	8	32	32	128	–
CC(C)(C)c1cc(C(C)(C)C)cc(S(=O)(=O)Nc2ccc(CC(=O)NCCN)cc2)c1.Cl	32	16	16	16	64	64	73	20	5	–	–	–	–	–	–
CC(C)(C)c1cc(C(C)(C)C)cc(S(=O)(=O)Nc2ccccc2C(=O)NCCNC(=N)N)c1.Cl	4	8	8	4	32	64	77	42	10	8	32	64	32	128	–
CC(C)(C)c1cc(C(C)(C)C)cc(S(=O)(=O)Nc2ccccc2C(=O)NCCN)c1.Cl	32	32	32	16	64	128	56	10	2	32	32	128	128	128	–
CC(C)(C)c1cc(C(C)(C)C)cc(S(=O)(=O)NCc2ccc(C(=O)NCCN)cc2)c1.Cl	32	16	8	8	32	32	92	20	6	–	–	–	–	–	–
CC(C)(C)c1cc(C(=O)Nc2ccccc2C(=O)NCCNC(=N)N)cc(C(C)(C)C)c1.Cl	–	–	–	–	–	–	–	22	–	–	–	–	–	–	–
Cc1cc(C)cc(S(=O)(=O)Nc2ccc(C(=O)NCCNC(=N)N)cc2)c1.Cl	128	64	64	64	> 128	> 128	> 128	> 100	> 2	–	–	–	–	–	–
CN(c1ccc(C(=O)NCCN)cc1)S(=O)(=O)c1cc(C(C)(C)C)cc(C(C)(C)C)c1.Cl	16	16	8	16	16	32	53	5	3	–	–	–	–	–	–
